Laboratory results taken from ChEMBL document CHEMBL4373712, “Bioactivatable Pseudotripeptidization of Cyclic Dipeptides To Increase the Affinity toward Oligopeptide Transporter 1 for Enhanced Oral Absorption: An Application to Cyclo(l-Hyp-l-Ser) (JBP485)” (J Med Chem, 2019).

How the values were obtained:
[1] = Half life in pH 1.2 simulated gastric fluid at 5 mM by HPLC analysis; assay type: ADME
Summary of the method: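 Compound at 5 mM in 0.1 M HCl, pH 4.5 acetate buffer, pH 5.8/6.8/7.2 phosphate buffers, SGF (pH 1.2) and SIF (pH 6.8), prepared per Chinese Pharmacopoeia. Samples taken at 0-20 h and analyzed by HPLC-UV. k = 2.303×slope of log C versus time; t1/2 = 0.693/k.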

[2] = molecular target: T1, Solute carrier family 22 member 3 (Homo sapiens, UniProt O75751); experiment: Substrate activity at OCT3 in human Caco2 cells assessed as protein-mediated drug uptake at 0.5 mM measured after 10 mins in absence of OCT1 substrate metformin by UPLC-MS/MS analysis; assay type: ADME, cell-based; details: caco-2, 10 min, 500 µM
T1 sequence (O75751 whole entry): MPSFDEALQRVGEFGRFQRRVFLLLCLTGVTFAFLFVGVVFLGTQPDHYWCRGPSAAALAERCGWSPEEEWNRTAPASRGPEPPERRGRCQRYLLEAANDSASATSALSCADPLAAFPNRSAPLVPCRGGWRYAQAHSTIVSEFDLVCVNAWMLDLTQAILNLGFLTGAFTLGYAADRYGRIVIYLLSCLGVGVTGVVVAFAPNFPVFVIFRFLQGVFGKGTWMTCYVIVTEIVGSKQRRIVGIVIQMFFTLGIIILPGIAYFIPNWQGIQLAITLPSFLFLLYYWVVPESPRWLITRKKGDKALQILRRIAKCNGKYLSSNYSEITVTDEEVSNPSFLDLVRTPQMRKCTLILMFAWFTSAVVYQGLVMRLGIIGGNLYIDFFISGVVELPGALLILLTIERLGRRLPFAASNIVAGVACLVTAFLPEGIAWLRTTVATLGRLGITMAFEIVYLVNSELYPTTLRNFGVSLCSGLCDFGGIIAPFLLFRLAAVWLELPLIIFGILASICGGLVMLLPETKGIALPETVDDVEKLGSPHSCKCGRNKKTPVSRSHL
Summary of the method: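 Caco-2 cells in 24-well plates took up 0.5 mM compound for 10 min at 37 °C, with or without 50 mM captopril ([…]) or metformin (OCT1-3 substrate). Cells were washed in ice-cold PBS and homogenised in water; lysate protein was measured and drug assayed by UPLC-MS/MS. n=3.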

[3] = molecular target: T2, Solute carrier family 15 member 1 (Rattus norvegicus, UniProt P51574); experiment: Substrate activity at PEPT1 in Sprague-Dawley rat jejunum assessed as effective permeability at 5 mM measured after 15 to 120 mins by HPLC analysis; assay type: ADME, tissue-based; details: 5000 µM
T2 sequence (P51574 whole entry): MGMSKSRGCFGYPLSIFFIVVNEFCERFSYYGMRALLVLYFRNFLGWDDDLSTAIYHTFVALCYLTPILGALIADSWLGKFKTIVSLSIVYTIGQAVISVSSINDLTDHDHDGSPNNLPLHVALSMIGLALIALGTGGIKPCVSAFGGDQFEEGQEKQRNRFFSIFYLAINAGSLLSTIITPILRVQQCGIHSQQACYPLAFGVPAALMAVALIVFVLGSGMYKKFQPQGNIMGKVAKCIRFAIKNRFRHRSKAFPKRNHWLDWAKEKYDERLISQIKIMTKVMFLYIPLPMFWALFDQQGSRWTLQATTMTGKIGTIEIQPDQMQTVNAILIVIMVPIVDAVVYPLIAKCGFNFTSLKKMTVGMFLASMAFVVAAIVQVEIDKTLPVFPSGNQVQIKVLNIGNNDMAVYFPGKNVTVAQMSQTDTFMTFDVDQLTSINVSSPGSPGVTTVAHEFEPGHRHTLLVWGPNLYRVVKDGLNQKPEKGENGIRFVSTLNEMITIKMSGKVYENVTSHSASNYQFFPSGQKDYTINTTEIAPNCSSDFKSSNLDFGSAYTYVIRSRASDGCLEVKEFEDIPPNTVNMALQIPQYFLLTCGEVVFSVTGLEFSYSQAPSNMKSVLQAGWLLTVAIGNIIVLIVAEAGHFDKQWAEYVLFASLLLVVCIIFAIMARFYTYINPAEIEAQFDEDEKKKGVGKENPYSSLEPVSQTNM
Summary of the method: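 In situ single-pass jejunal perfusion in fasted (12 h) male SD rats anaesthetised with urethane 1.5 g/kg i.p. About 10 cm of jejunum was perfused at 0.2 mL/min with pH 6.0 HEPES buffer containing 5 mM compound. Outflow was collected 15–120 min after steady state and assayed by HPLC. Peff was calculated from outlet/inlet concentration and volume ratios and segment radius and length.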

[4] = molecular target: T3, Solute carrier family 15 member 1 (Homo sapiens, UniProt P46059); experiment: Substrate activity at PEPT1 in human Caco2 cells assessed as protein-mediated drug uptake at 0.5 mM measured after 10 mins in pH 6 HBSS buffer by UPLC-MS/MS analysis; assay type: ADME, cell-based; details: caco-2, pH 6, 10 min, 500 µM
T3 sequence (P46059 whole entry): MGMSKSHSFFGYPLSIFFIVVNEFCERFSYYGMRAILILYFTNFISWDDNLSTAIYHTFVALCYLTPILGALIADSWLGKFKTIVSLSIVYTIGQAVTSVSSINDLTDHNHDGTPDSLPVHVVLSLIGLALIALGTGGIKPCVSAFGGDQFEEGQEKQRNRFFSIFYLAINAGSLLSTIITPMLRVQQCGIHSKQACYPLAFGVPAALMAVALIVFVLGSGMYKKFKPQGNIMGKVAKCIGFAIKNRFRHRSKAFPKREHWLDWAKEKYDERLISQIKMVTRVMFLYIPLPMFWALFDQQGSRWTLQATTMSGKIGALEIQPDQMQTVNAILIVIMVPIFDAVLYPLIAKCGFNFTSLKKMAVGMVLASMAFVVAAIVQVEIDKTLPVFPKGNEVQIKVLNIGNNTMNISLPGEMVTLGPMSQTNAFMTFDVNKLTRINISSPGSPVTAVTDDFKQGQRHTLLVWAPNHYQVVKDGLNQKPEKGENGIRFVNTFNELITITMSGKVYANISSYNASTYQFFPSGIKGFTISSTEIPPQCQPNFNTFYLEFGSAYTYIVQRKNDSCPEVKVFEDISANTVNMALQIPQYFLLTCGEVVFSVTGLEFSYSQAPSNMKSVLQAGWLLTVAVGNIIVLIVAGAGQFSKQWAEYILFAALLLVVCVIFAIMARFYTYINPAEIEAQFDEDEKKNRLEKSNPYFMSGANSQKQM
Summary of the method: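 Caco-2 cells incubated 10 min with 0.5 mM compound in HBSS at pH 6.0 or pH 7.4, washed three times in ice-cold PBS pH 7.4, homogenised. Protein by DC assay; drug by UPLC-MS/MS; n=3.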

[5] = test system: Rattus norvegicus; experiment: Anti-hepatitis activity in ANIT-induced po dosed Sprague-Dawley rat model of cholestasis assessed as reduction in serum total bilirubin level administered 30 mins prior to ANIT challenge and subsequent dosing at 8, 22, 32, and 46 hrs post ANIT challenge and measured 48 hrs post ANIT challenge; assay type: functional, organism-based
Summary of the method: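 Male SD rats, 6 weeks old, fasted 12 h, 6 per group. Cholestasis induced by ANIT 50 mg/kg ip in olive oil. Test agents were given in water; UDCA 100 mg/kg was given orally in CMC-Na. Dosing at 30 min before and 8, 22, 32 and 46 h after ANIT. Serum taken from the abdominal aorta under chloral hydrate anesthesia at 48 h; total bilirubin measured with an assay kit.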

Row | Compound | half-life at 5000 µM [1] [h] | Drug uptake [2] | Peff [3] | Drug uptake [4] | Activity [5]
1 | CC(C)[C@H](N)C(=O)OC[C@@H]1NC(=O)[C@@H]2C[C@@H](O)CN2C1=O | > 20 | Not Active | Permeable | Active | Dose-dependent effect
2 | O=C1N[C@@H](CO)C(=O)N2C[C@H](O)C[C@@H]12 | > 20 | Not Active | Permeable | Active | Dose-dependent effect
